Results reported in ChEMBL document CHEMBL2010803, “Novel NSAID 1-acyl-4-cycloalkyl/arylsemicarbazides and 1-acyl-5-benzyloxy/hydroxy carbamoylcarbazides as potential anticancer agents and antioxidants” (Eur J Med Chem, 2012).
pIC50: −log10 of the molar value. Activity calls are given as the source filed them.

What was measured:
[1] = tested on: Human immunodeficiency virus 2; assay: Antiviral activity against HIV2 ROD infected in human CEM cells assessed as inhibition of virus-induced CEM giant cell formation at 0.32 to 100 uM after 4 days; format: functional, organism-based; conditions: ISOLATE ROD, CCRF-CEM
How it was run: (§1)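 CEM cells (~3 × 10^5 cells/cm³) exposed to 100 CCID50/ml of virus and seeded into wells holding compound dilutions. Incubated 4 days at 37 °C, then giant cell formation examined microscopically.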

Glycine max = assay: Inhibition of soybean LOX assessed as conversion of sodium linoleate to 13- hydroperoxylinoleic acid at 100 uM
Coxsackievirus B4 [2] = assay: Antiviral activity against Coxsackievirus B4 infected in african green monkey Vero cells assessed as inhibition of virus-induced cytopathic effect at 0.32 to 100 uM; format: functional, organism-based
How it was run: (§2)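 Confluent cell cultures were infected with 100 CCID50 of virus in the presence of test compound at 100, 40, 8, 1.6 and 0.32 μM. Cytopathic effect was scored once it was complete in untreated infected controls.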

Feline coronavirus = assay: Antiviral activity against Feline coronavirus infected in feline CRFK cells assessed as inhibition of virus-induced cytopathic effect at 0.32 to 100 uM; format: functional, organism-based; how it was run: as §2
HeLa = assay: Cytostatic activity against human HeLa cells after 3 days by coulter counter analysis; format: functional, cell-based; conditions: 72 h
How it was run: (§3)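 300,000–500,000 cells/ml mixed 1:1 with compound dilutions and incubated at 37 °C for 2 days (L1210) or 3 days (CEM, HeLa). Cell number counted with a Coulter counter; HeLa trypsinized before counting.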

[3] = tested on: Vesicular stomatitis virus; assay: Antiviral activity against VSV infected in human lung fibroblast assessed as inhibition of virus-induced cytopathic effect at 0.32 to 100 uM; format: functional, organism-based
[4] = tested on: Radical scavenging activity; assay: Antioxidant activity assessed as DPPH free radical scavenging activity at 100 uM after 20 mins by spectrophotometric analysis; format: functional
How it was run: (§4)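 0.05 mM DPPH in absolute ethanol mixed with an equal volume of compound in DMSO (final 100 μM). Shaken and left 20 or 60 min, then absorbance read at 517 nm and percent activity calculated. Three replicates, averaged.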

Influenza A virus [5] = assay: Antiviral activity against Influenza A virus H1N1 infected in MDCK cells assessed as inhibition of virus-induced cytopathic effect at 0.32 to 100 uM; format: functional, organism-based
How it was run: (§5)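 Confluent MDCK monolayers were infected in the presence of the compound at 100, 40, 8, 1.6 and 0.32 μM. Viral cytopathicity was scored once it was complete in untreated infected control cultures.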

Influenza A virus [6] = assay: Antiviral activity against Influenza A virus H3N2 infected in MDCK cells assessed as inhibition of virus-induced cytopathic effect at 0.32 to 100 uM; format: functional, organism-based; how it was run: as §5
Sindbis virus = assay: Antiviral activity against Sindbis virus infected in african green monkey Vero cells assessed as inhibition of virus-induced cytopathic effect at 0.32 to 100 uM; format: functional, organism-based; how it was run: as §2
Punta Toro virus = assay: Antiviral activity against Punta Toro virus infected in african green monkey Vero cells assessed as inhibition of virus-induced cytopathic effect at 0.32 to 100 uM; format: functional, organism-based; how it was run: as §2
NCI-H460 = assay: Cytostatic activity against human NCI-H460 cells after 72 hrs by MTT assay; format: functional, cell-based; conditions: NCI-H460, 72 h
How it was run: (§6)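 Monolayers in DMEM with 10% FBS, 2 mM L-glutamine and penicillin/streptomycin, 37 °C, 5% CO2. Seeded at 1–3 × 10^4 cells/ml, then compound added in tenfold dilutions (10⁻⁸–10⁻⁴ M) for 72 h. MTT read at 570 nm; percent growth taken against time-zero and untreated controls. IC50 by linear regression; quadruplicate, at least two experiments.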

CCRF-CEM = assay: Cytostatic activity against human CEM cells after 3 days by coulter counter analysis; format: functional, cell-based; conditions: 72 h; how it was run: as §3
Influenza B virus = assay: Antiviral activity against Influenza B virus infected in MDCK cells assessed as inhibition of virus-induced cytopathic effect at 0.32 to 100 uM; format: functional, organism-based; how it was run: as §5
[7] = tested on: Respiratory syncytial virus; assay: Antiviral activity against RSV infected in human cervix carcinoma cells assessed as inhibition of virus-induced cytopathic effect at 0.32 to 100 uM; format: functional, organism-based; how it was run: as §2
HCT-116 = assay: Cytostatic activity against human HCT116 cells after 72 hrs by MTT assay; format: functional, cell-based; conditions: HCT-116, 72 h; how it was run: as §6
L1210 = assay: Cytostatic activity against mouse L1210 cells after 2 days by coulter counter analysis; format: functional, cell-based; conditions: L1210, 48 h; how it was run: as §3
Human respirovirus 3 = assay: Antiviral activity against Parainfluenza virus 3 infected in african green monkey Vero cells assessed as inhibition of virus-induced cytopathic effect at 0.32 to 100 uM; format: functional, organism-based; how it was run: as §2
[8] = tested on: Mammalian orthoreovirus 1; assay: Antiviral activity against Reovirus-1 infected in african green monkey Vero cells assessed as inhibition of virus-induced cytopathic effect at 0.32 to 100 uM; format: functional, organism-based; how it was run: as §2
[9] = tested on: Human immunodeficiency virus 1; assay: Antiviral activity against HIV1 3B infected in human CEM cells assessed as inhibition of virus-induced CEM giant cell formation at 0.32 to 100 uM after 4 days; format: functional, organism-based; conditions: CCRF-CEM; how it was run: as §1
[10] = Antioxidant activity assessed as inhibition of AAPH-induced linoleic acid lipid peroxidation by measuring conjugated diene hydroperoxide level; format: functional; parameters: concentration or dose not given beside the values; conditions: dose or concentration not given here
How it was run: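 Linoleic acid sodium salt (10 μL of 16 mM) in 0.05 M phosphate buffer pH 7.4 at 37 °C. Oxidation started under air with 50 μL of 40 mM AAPH. Conjugated diene hydroperoxide formation followed as absorbance rise at 234 nm; control contains the same DMSO level. At least triplicate.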

Felid alphaherpesvirus 1 = assay: Antiviral activity against Feline herpesvirus infected in feline CRFK cells assessed as inhibition of virus-induced cytopathic effect at 0.32 to 100 uM; format: functional, organism-based; how it was run: as §2
[11] = tested on: Vesicular stomatitis virus; assay: Antiviral activity against Vesicular stomatitis virus infected in human cervix carcinoma cells assessed as inhibition of virus-induced cytopathic effect at 0.32 to 100 uM; format: functional, organism-based
How it was run: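 Confluent human cervix carcinoma (HeLa) cultures received 100 CCID50 of VSV together with the compound at 100, 40, 8, 1.6 or 0.32 μM. Cytopathicity was read at the point of full CPE in infected, untreated control wells.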

[12] = tested on: Radical scavenging activity; assay: Antioxidant activity assessed as DPPH free radical scavenging activity at 100 uM after 60 mins by spectrophotometric analysis; format: functional; how it was run: as §4
Human alphaherpesvirus 1 = assay: Antiviral activity against HSV1 KOS infected in human lung fibroblast assessed as inhibition of virus-induced cytopathic effect at 0.32 to 100 uM; format: functional, organism-based; how it was run: as §2
Vaccinia virus = assay: Antiviral activity against Vaccinia virus infected in human lung fibroblast assessed as inhibition of virus-induced cytopathic effect at 0.32 to 100 uM; format: functional, organism-based; conditions: Orthopoxvirus vaccinia
MCF7 = assay: Cytostatic activity against human MCF7 cells after 72 hrs by MTT assay; format: functional, cell-based; conditions: MCF7, 72 h; how it was run: as §6
Human alphaherpesvirus 2 = assay: Antiviral activity against HSV2 G infected in human lung fibroblast assessed as inhibition of virus-induced cytopathic effect at 0.32 to 100 uM; format: functional, organism-based; conditions: strain G; how it was run: as §2
Coxsackievirus B4 [13] = assay: Antiviral activity against Coxsackievirus B4 infected in human cervix carcinoma cells assessed as inhibition of virus-induced cytopathic effect at 0.32 to 100 uM; format: functional, organism-based; how it was run: as §2

CC(C(=O)NN)c1cccc(Cc2ccccc2)c1 (centres undefined)
< 4.00: pIC50 (NCI-H460) | pIC50 (HCT-116) | pIC50 (MCF7)
3.82: pIC50 (CCRF-CEM)
6%: inhibition [10]
inactive: inhibition [1] | inhibition (Coxsackievirus B4 [2]) | inhibition (Feline coronavirus) | inhibition [3] | Activity [4] | inhibition (Influenza A virus [5]) | inhibition (Influenza A virus [6]) | inhibition (Sindbis virus) | inhibition (Punta Toro virus) | inhibition (Influenza B virus) | inhibition [7] | inhibition (Human respirovirus 3) | inhibition [8] | inhibition [9] | inhibition (Felid alphaherpesvirus 1) | inhibition [11] | Activity [12] | inhibition (Human alphaherpesvirus 1) | inhibition (Vaccinia virus) | inhibition (Human alphaherpesvirus 2) | inhibition (Coxsackievirus B4 [13])
3.85: pIC50 (HeLa)
3.67: pIC50 (L1210)
10%: inhibition (Glycine max)

CC(C(=O)NNC(=O)NNC(=O)NO)c1cccc(Oc2ccccc2)c1 (centres undefined)
< 3.60: pIC50 (CCRF-CEM) | pIC50 (L1210)
≤ 3.60: pIC50 (HeLa)
48%: Activity [12]
13%: inhibition [10]
< 4.00: pIC50 (NCI-H460) | pIC50 (HCT-116) | pIC50 (MCF7)
23%: Activity [4]
inactive: inhibition [1] | inhibition (Glycine max) | inhibition (Coxsackievirus B4 [2]) | inhibition (Feline coronavirus) | inhibition [3] | inhibition (Influenza A virus [5]) | inhibition (Influenza A virus [6]) | inhibition (Sindbis virus) | inhibition (Punta Toro virus) | inhibition (Influenza B virus) | inhibition [7] | inhibition (Human respirovirus 3) | inhibition [8] | inhibition [9] | inhibition (Felid alphaherpesvirus 1) | inhibition [11] | inhibition (Human alphaherpesvirus 1) | inhibition (Vaccinia virus) | inhibition (Human alphaherpesvirus 2) | inhibition (Coxsackievirus B4 [13])

CC(C)Cc1ccc(C(C)C(=O)NNC(=O)NC2CCCCC2)cc1 (centres undefined)
4.46: pIC50 (NCI-H460)
inactive: inhibition [1] | inhibition (Glycine max) | inhibition (Coxsackievirus B4 [2]) | inhibition (Feline coronavirus) | inhibition [3] | Activity [4] | inhibition (Influenza A virus [5]) | inhibition (Influenza A virus [6]) | inhibition (Sindbis virus) | inhibition (Punta Toro virus) | inhibition (Influenza B virus) | inhibition [7] | inhibition (Human respirovirus 3) | inhibition [8] | inhibition [9] | inhibition (Felid alphaherpesvirus 1) | inhibition [11] | Activity [12] | inhibition (Human alphaherpesvirus 1) | inhibition (Vaccinia virus) | inhibition (Human alphaherpesvirus 2) | inhibition (Coxsackievirus B4 [13])
33%: inhibition [10]
4.52: pIC50 (L1210)
4.28: pIC50 (CCRF-CEM)
4.16: pIC50 (HeLa)
4.55: pIC50 (HCT-116)
4.72: pIC50 (MCF7)

O=C(NNC(=O)n1nnc2ccccc21)NOCc1ccccc1
< 3.60: pIC50 (HeLa) | pIC50 (CCRF-CEM) | pIC50 (L1210)
31%: inhibition [10]
85%: Activity [4] | Activity [12]
< 4.00: pIC50 (NCI-H460) | pIC50 (HCT-116) | pIC50 (MCF7)
inactive: inhibition [1] | inhibition (Glycine max) | inhibition (Coxsackievirus B4 [2]) | inhibition (Feline coronavirus) | inhibition [3] | inhibition (Influenza A virus [5]) | inhibition (Influenza A virus [6]) | inhibition (Sindbis virus) | inhibition (Punta Toro virus) | inhibition (Influenza B virus) | inhibition [7] | inhibition (Human respirovirus 3) | inhibition [8] | inhibition [9] | inhibition (Felid alphaherpesvirus 1) | inhibition [11] | inhibition (Human alphaherpesvirus 1) | inhibition (Vaccinia virus) | inhibition (Human alphaherpesvirus 2) | inhibition (Coxsackievirus B4 [13])

CC(C(=O)NNC(=O)NO)c1cccc(Cc2ccccc2)c1 (centres undefined)
3.81: pIC50 (CCRF-CEM)
8%: inhibition (Glycine max) | inhibition [10]
36%: Activity [4]
3.75: pIC50 (HeLa)
59%: Activity [12]
3.95: pIC50 (L1210)
inactive: inhibition [1] | inhibition (Coxsackievirus B4 [2]) | inhibition (Feline coronavirus) | inhibition [3] | inhibition (Influenza A virus [5]) | inhibition (Influenza A virus [6]) | inhibition (Sindbis virus) | inhibition (Punta Toro virus) | inhibition (Influenza B virus) | inhibition [7] | inhibition (Human respirovirus 3) | inhibition [8] | inhibition [9] | inhibition (Felid alphaherpesvirus 1) | inhibition [11] | inhibition (Human alphaherpesvirus 1) | inhibition (Vaccinia virus) | inhibition (Human alphaherpesvirus 2) | inhibition (Coxsackievirus B4 [13])
< 4.00: pIC50 (NCI-H460) | pIC50 (HCT-116) | pIC50 (MCF7)

CC(C)Cc1ccc(C(C)C(=O)NNC(=O)NO)cc1 (centres undefined)
3.97: pIC50 (L1210)
inactive: inhibition [1] | inhibition (Coxsackievirus B4 [2]) | inhibition (Feline coronavirus) | inhibition [3] | inhibition (Influenza A virus [5]) | inhibition (Influenza A virus [6]) | inhibition (Sindbis virus) | inhibition (Punta Toro virus) | inhibition (Influenza B virus) | inhibition [7] | inhibition (Human respirovirus 3) | inhibition [8] | inhibition [9] | inhibition (Felid alphaherpesvirus 1) | inhibition [11] | inhibition (Human alphaherpesvirus 1) | inhibition (Vaccinia virus) | inhibition (Human alphaherpesvirus 2) | inhibition (Coxsackievirus B4 [13])
20%: inhibition [10]
3.69: pIC50 (CCRF-CEM)
54%: Activity [12]
3.80: pIC50 (HeLa)
7%: inhibition (Glycine max)
29%: Activity [4]
< 4.00: pIC50 (NCI-H460) | pIC50 (HCT-116) | pIC50 (MCF7)
